A value given as a limit tells only on which side of the number the result lay.

Type in all cases: functional
For test [1], the system named is BT-549. Briefly: Anticancer activity against human BT549 cells after 48 hrs by sulforhodamine B assay. The conditions noted are these: BT-549, 48 h. Summed up: (§1)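 NCI 60-cell-line screen. Cells grown in RPMI 1640 with 5% FBS and 2 mM L-glutamine, plated at 5000–40,000 cells/well, and preincubated 24 h at 37 °C under 5% CO2. Compounds were taken from DMSO stocks and tested at five final concentrations, 10^-4 to 10^-8 M, for 48 h. Cells were TCA-fixed, stained with 0.4% SRB, and read at 515 nm. GI50, TGI and LC50 were derived as log molar values.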

Test [2] deals with SW-620. The test is described as follows: Anticancer activity against human SW620 cells after 48 hrs by sulforhodamine B assay. The conditions noted are these: SW-620, 48 h. The essentials:
(§2)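 NCI 60-cell-line panel; cells grown in RPMI 1640 with 5% FBS and 2 mM L-glutamine, plated at 5000–40,000 cells/well and preincubated 24 h at 37 °C, 5% CO2. Compounds came from DMSO stocks diluted in medium with gentamicin and were tested at five final concentrations, 10^-4 to 10^-8 M, for 48 h. Cells were fixed with TCA, stained with SRB and read at 515 nm. GI50, TGI and LC50 were derived as log molar values.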

The subject of test [3] is SK-MEL-5. The test is described as follows: Anticancer activity against human SK-MEL-5 cells after 48 hrs by sulforhodamine B assay. To be noted: SK-MEL-5, 48 h. Summed up:
as §1

Test [4] relates to NCI-H460. Briefly: Anticancer activity against human NCI-H460 cells assessed as cell growth at 100 uM after 48 hrs by Alamar blue assay relative to control. The conditions noted are these: NCI-H460, 48 h, read-out: Activity. Summed up:
(§3)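 NCI one-dose pre-test on MCF7, NCI-H460 and SF-268. Cells were inoculated and preincubated, then exposed to a single 10^-4 M concentration for 48 h. End-point was alamar blue. Results are percent growth versus untreated control cells, with negative values indicating cell kill.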

In test [5] the test system is HOP-92. Briefly: Anticancer activity against human HOP92 cells after 48 hrs by sulforhodamine B assay. The conditions noted are these: HOP-92, 48 h. The essentials: as §1
For test [6], the system named is MCF7. The test is described as follows: Anticancer activity against human MCF7 cells after 48 hrs by sulforhodamine B assay. The conditions noted are these: MCF7, 48 h. The essentials: as §1
For test [7], the system named is NCI/ADR-RES. The test is described as follows: Anticancer activity against human NCI/ADR-RES cells after 48 hrs by sulforhodamine B assay. Summed up: as §1
Test [8] deals with OVCAR-4. Briefly: Anticancer activity against human OVCAR4 cells after 48 hrs by sulforhodamine B assay. To be noted: OVCAR-4, 48 h. Summed up: as §1
Test [9] deals with SK-OV-3. Briefly: Anticancer activity against human SKOV3 cells after 48 hrs by sulforhodamine B assay. To be noted: SK-OV-3, 48 h. Summed up:
as §1

A short description of test [10]: Anticancer activity against human Hs 578T cells after 48 hrs by sulforhodamine B assay. The essentials: as §1
Test [11] deals with SNB-19. Briefly: Anticancer activity against human SNB19 cells after 48 hrs by sulforhodamine B assay. The conditions noted are these: SNB-19, 48 h. The essentials:
as §2

The test system of test [12] is SF-268. The test is described as follows: Anticancer activity against human SF268 cells assessed as cell growth at 100 uM after 48 hrs by Alamar blue assay relative to control. To be noted: SF-268, 48 h, read-out: Activity. The essentials:
as §3

In test [13] the test system is SNB-75. The test is described as follows: Anticancer activity against human SNB75 cells after 48 hrs by sulforhodamine B assay. To be noted: SNB-75, 48 h. The essentials: as §2
The subject of test [14] is HCC 2998. Briefly: Anticancer activity against human HCC2998 cells after 48 hrs by sulforhodamine B assay. The conditions noted are these: HCC 2998, 48 h. The essentials:
as §1

Test [15] relates to MCF7. The test is described as follows: Anticancer activity against human MCF7 cells assessed as cell growth at 100 uM after 48 hrs by Alamar blue assay relative to control. To be noted: MCF7, 48 h, read-out: Activity. The essentials:
as §3

In test [16] the test system is NCI-H23. Briefly: Anticancer activity against human NCI-H23 cells after 48 hrs by sulforhodamine B assay. The conditions noted are these: NCI-H23, 48 h. The essentials:
(§4)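 NCI 60-cell-line screen. Cells were grown in RPMI 1640 with 5% FBS and 2 mM L-glutamine, seeded at 5000–40,000 cells/well and preincubated 24 h at 37 °C, 5% CO2. Compounds in DMSO were diluted in medium with gentamicin and tested at five concentrations (10^-4 to 10^-8 M) for 48 h. Cells were then fixed with TCA, stained with SRB and read at 515 nm.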

Test [17] deals with HL-60(TB). Briefly: Anticancer activity against human HL-60(TB) cells after 48 hrs by sulforhodamine B assay. To be noted: HL-60, 48 h. Summed up: as §4
The nature of test [18]: Anticancer activity against human RPMI8266 cells after 48 hrs by sulforhodamine B assay. Summed up:
as §1

In the case of `CCC(NC(=O)Nc1nc2ccccc2s1)(C(F)(F)F)C(F)(F)F`, the GI50 is 18.2 µM in test [1]; 20.9 µM in [2]; 17.8 µM in test [3]; 19.1 µM in [5]; 15.8 µM in test [6]; 19.5 µM in test [7]. The GI50 in test [8] was 18.6 µM; in test [9] it was 17.8 µM; in [10], 21.4 µM; in test [11], 20.9 µM; in test [13] it was 1.45 µM; in [14], 19.1 µM. Further, the growth at 100 µM in test [4] was -93%; in [12], -94%; in [15], -79%.
Regarding `O=c1[nH]cc(F)c(=O)[nH]1` [FLUOROURACIL], the GI50 in test [1] is 10.7 µM; in test [2], 0.933 µM; in test [16], 0.331 µM; in test [3] it was 0.468 µM; in test [5], 77.6 µM; in test [6], 0.0794 µM. The GI50 in test [7] was 0.316 µM; in test [8] it was 4.47 µM; in test [9], 21.9 µM; in [10] it was 9.77 µM; in test [17], 2.29 µM; in [11] it was 3.8 µM. In addition, the GI50 was 79.4 µM in test [13] and 0.0525 µM in test [14].
As to `CC(NC(=O)Nc1nc2ccccc2s1)(C(F)(F)F)C(F)(F)F`, the GI50 in test [1] was greater than 100 µM; in test [2], 45.7 µM; in [3] it was 49 µM; in [5], 75.9 µM; in test [6], 38 µM; in test [18] it was 38.9 µM. The 50% growth inhibitory concentration (GI50) in [7] was greater than 100 µM; in test [8], 21.9 µM; in test [9] it was 52.5 µM; in test [10], 18.6 µM; in test [17], 97.7 µM; in test [11] it was 24.5 µM. Besides, the GI50 in test [13] was 7.59 µM; in test [14], 38.9 µM. The results for the growth at 100 µM in test [4], in [12] and in [15] were 43%, 28% and 62%, respectively.
Consider `O=C(Nc1nccs1)NC(C(F)(F)F)C(F)(F)F`, for which the GI50 is 46.8 µM in test [1]; greater than 100 µM in [2]; 38.9 µM in test [3]; 38 µM in [5]; 40.7 µM in test [6]; 33.1 µM in test [7]. Also, the GI50 in test [8] is 39.8 µM; in test [9], greater than 100 µM; in test [10], 22.4 µM; in [17], 72.4 µM; in test [11], 49 µM; in test [13], 55 µM. The compound further gave a GI50 in test [14] of 31.6 µM. The results for the growth at 100 µM in test [4], in test [12] and in [15] were 22%, 20% and 35%, respectively.
On to `CCC(NC(=O)Nc1nccs1)(C(F)(F)F)C(F)(F)F`, for which the GI50 in [1] is 40.7 µM; in test [2], 83.2 µM; in test [3] it was 33.9 µM; in test [5] it was 60.3 µM; in [6], 42.7 µM; in [7], 29.5 µM. Also, the concentration for 50% growth inhibition (GI50) in test [8] is 83.2 µM; in test [9], greater than 100 µM; in test [10] it was 52.5 µM; in test [11], greater than 100 µM; in test [13] it was 19.5 µM; in test [14], 74.1 µM. Besides, the growth at 100 µM in [4] came to 6%; in test [12], 40%; in test [15] it was 20%.
Turning to `CNC(=O)Nc1ccccc1`, the GI50 in test [1], in test [2], in [16], in test [3], in test [5] and in test [6] was 100 µM each time. Moreover, the GI50 in test [18], in test [7], in [8], in [9], in test [10] and in test [17] was 100 µM in each case. For the same compound, the figures for the GI50 in [11], in test [13] and in [14] were 100 µM, 74.1 µM and 100 µM, respectively.
Turning to `O=C(Nc1nc2ccccc2s1)NC(C(F)(F)F)C(F)(F)F`, the GI50 in test [1] was 28.2 µM; in test [2], 33.9 µM; in test [3], 15.5 µM; in [5] it was 33.9 µM; in test [6] it was 28.2 µM; in test [18], 33.9 µM. Besides, the GI50 in test [7] is 27.5 µM; in [8], 28.8 µM; in test [9] it was 30.9 µM; in test [10] it was 26.9 µM; in test [17] it was 26.3 µM; in test [11], 35.5 µM. For the same compound, the results for the GI50 in test [13] and in test [14] were 17 µM and 20 µM, respectively. For the same compound, the results for the growth at 100 µM in test [4], in test [12] and in [15] were -74%, -39% and -10%, respectively.

The values above are taken from ChEMBL document CHEMBL1155222, “Synthesis and anticancer activity of N-bis(trifluoromethyl)alkyl-N'-thiazolyl and N-bis(trifluoromethyl)alkyl-N'-benzothiazolyl ureas” (2009).
